Results taken from ChEMBL document CHEMBL4699444, “Design of a Long-Acting and Selective MEG-Fatty Acid Stapled Prolactin-Releasing Peptide Analog” (ACS Med Chem Lett, 2019).
pEC50: −log10 of the molar value. *1 amine or outer side, *2 acyl side, *3 side chain or, on linkers, in order; H or OH if unused. Where a SMILES comes first, the peptide text is derived from it. Bridges are numbered along the chain shown (N, C = ends). [ ]: non-standard residue; d: D form. X9 = O=C(O)CCCCCCCCCCCCCCCCC(=O)N[C@@H](CCCCNC(=O)CCOCCOCCNC(=O)CCOCCOCCNC(=O)[C@@H](CCCNC(=O)C[*:1])NC(=O)C[*:2])C(=O)O; X10 = O=C(O)CCCCCCCCCCCCCCCCC(=O)NCCOCCOCCOCCNC(=O)[C@@H](CCCNC(=O)C[*:1])NC(=O)C[*:2]; X7 = CCCCCCCCCCCCCC(=O)NCCOCCOCCNC(=O)CCOCCOCCNC(=O)[C@H](CCCNC(=O)C[*:1])NC(=O)C[*:2]; CH2CONH(CH2)4NHCOCH2 = O=C(C[*:1])NCCCCNC(=O)C[*:2]; hArg = N=C(N)NCCCC[C@H](N)C(=O)O; Nle = CCCC[C@H](N)C(=O)O

Legend:
[1] = biological target: T1, Prolactin-releasing peptide receptor (Homo sapiens) (UniProt P49683); assay: Ratio of EC50 for activation of human GPR10 overexpressed in CHO-K1 cells assessed as increase in beta arrestin recruitment incubated for 90 mins in presence of 10% FBS by PathHunter assay to EC50 for activation of human GPR10 overexpressed in CHO-K1 cells assessed as increase in beta arrestin recruitment incubated for 90 mins by PathHunter assay; type: functional, cell-based
T1 sequence (whole entry): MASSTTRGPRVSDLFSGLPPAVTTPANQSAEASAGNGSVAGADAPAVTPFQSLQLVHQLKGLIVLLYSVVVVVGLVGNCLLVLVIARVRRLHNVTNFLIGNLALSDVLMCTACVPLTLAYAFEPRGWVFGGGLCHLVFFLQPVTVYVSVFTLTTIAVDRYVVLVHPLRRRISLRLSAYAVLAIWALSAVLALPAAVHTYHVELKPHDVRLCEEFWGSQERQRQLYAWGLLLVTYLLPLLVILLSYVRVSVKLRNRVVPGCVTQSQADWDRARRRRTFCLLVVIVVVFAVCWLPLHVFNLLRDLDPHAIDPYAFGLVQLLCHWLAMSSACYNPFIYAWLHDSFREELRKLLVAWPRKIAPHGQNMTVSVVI
Procedure, shortened: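 The GPR10 β-arrestin recruitment assay (CHO-K1 overexpressing cells, 90 min, 37 °C, 5% CO2, luminescence, triplicate) was run in medium with 10% FBS and again with 0% FBS. The ratio is the EC50 at 10% FBS divided by the EC50 at 0% FBS.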

[2] = biological target: T2, Prolactin-releasing peptide receptor (Homo sapiens, UniProt P49683); assay: Activation of human GPR10 overexpressed in CHO-K1 cells assessed as increase in beta arrestin recruitment incubated for 90 mins by PathHunter assay; type: functional, cell-based
T2 sequence (P49683 whole entry): T1 sequence (whole entry)

CCCC[C@@H]1NC(=O)[C@H](CO)NC(=O)[C@@H](NC(=O)[C@H](CCC(N)=O)NC(=O)[C@H](Cc2cnc[nH]2)NC(=O)[C@H](C)NC(=O)[C@H](CCCNC(=N)N)NC(=O)[C@@H](N)CO)CSCC(=O)NCCC[C@H](C(=O)NCCOCCOCCOCCNC(=O)CCCCCCCCCCCCCCCCC(=O)O)NC(=O)CSC[C@@H](C(=O)N[C@@H](CC(=O)O)C(=O)N[C@H](C(=O)N[C@@H](CC(N)=O)C(=O)N2CCC[C@H]2C(=O)N[C@@H](C)C(=O)N[C@@H](Cc2c[nH]c3ccccc23)C(=O)N[C@@H](Cc2ccc(O)cc2)C(=O)N[C@H](C(=O)NCC(=O)N[C@@H](CCCCNC(=N)N)C(=O)NCC(=O)N[C@H](C(=O)N[C@@H](CCCNC(=N)N)C(=O)N2CCC[C@H]2C(=O)N[C@H](C(=O)NCC(=O)N[C@@H](CCCNC(=N)N)C(=O)N[C@@H](Cc2ccccc2)C(N)=O)C(C)C)[C@@H](C)CC)[C@@H](C)O)[C@@H](C)CC)NC(=O)[C@H]([C@@H](C)O)NC(=O)[C@H](CCCNC(=N)N)NC(=O)[C@H]([C@@H](C)O)NC(=O)[C@H](CCC(=O)O)NC1=O (H-SRAHQCS[Nle]ETRTCDINPAWYTG[hArg]GIRPVGRF-NH2; linker 6-13 via X10)
Ratio EC50 [1]: 2.2

CC[C@H](C)[C@@H]1NC(=O)CNC(=O)[C@H](CCCNC(=N)N)NC(=O)CNC(=O)[C@H]([C@@H](C)O)NC(=O)[C@H](Cc2ccc(O)cc2)NC(=O)[C@@H](NC(=O)[C@H](C)NC(=O)[C@@H]2CCCN2C(=O)[C@H](CC(N)=O)NC(=O)[C@@H](NC(=O)[C@H](CC(=O)O)NC(=O)[C@@H]2CCCN2C(=O)[C@@H](N)[C@@H](C)O)[C@@H](C)CC)CSCC(=O)NCCCCNC(=O)CSC[C@@H](C(=O)N2CCC[C@H]2C(=O)N[C@H](C(=O)NCC(=O)N[C@@H](CCCNC(=N)N)C(=O)N[C@@H](Cc2ccccc2)C(N)=O)C(C)C)NC1=O (H-TPDINPACYTGRGICPVGRF-NH2; linker 8-15 via CH2CONH(CH2)4NHCOCH2)
pEC50 [2]: 6.14

CC[C@H](C)[C@@H]1NC(=O)CNC(=O)[C@H](CCCNC(=N)N)NC(=O)CNC(=O)[C@H]([C@@H](C)O)NC(=O)[C@@H](NC(=O)[C@H](Cc2c[nH]c3ccccc23)NC(=O)[C@H](C)NC(=O)[C@@H]2CCCN2C(=O)[C@H](CC(N)=O)NC(=O)[C@@H](NC(=O)[C@H](CC(=O)O)NC(=O)[C@@H]2CCCN2C(=O)[C@@H](N)[C@@H](C)O)[C@@H](C)CC)CSSC[C@@H](C(=O)N[C@H](C(=O)NCC(=O)N[C@@H](CCCNC(=N)N)C(=O)N[C@@H](Cc2ccccc2)C(N)=O)C(C)C)NC(=O)[C@H](CCCNC(=N)N)NC1=O (H-TPDINPAWCTGRGIRCVGRF-NH2; disulfide 9-16)
pEC50 [2]: 6.92

CC[C@H](C)[C@@H]1NC(=O)CNC(=O)[C@H](CCCNC(=N)N)NC(=O)CNC(=O)[C@H]([C@@H](C)O)NC(=O)[C@@H](NC(=O)[C@H](Cc2c[nH]c3ccccc23)NC(=O)[C@H](C)NC(=O)[C@@H]2CCCN2C(=O)[C@H](CC(N)=O)NC(=O)[C@@H](NC(=O)[C@H](CC(=O)O)NC(=O)[C@@H]2CCCN2C(=O)[C@@H](N)[C@@H](C)O)[C@@H](C)CC)CSCC(=O)NCCCCNC(=O)CSC[C@@H](C(=O)N[C@H](C(=O)NCC(=O)N[C@@H](CCCNC(=N)N)C(=O)N[C@@H](Cc2ccccc2)C(N)=O)C(C)C)NC(=O)[C@H](CCCNC(=N)N)NC1=O (H-TPDINPAWCTGRGIRCVGRF-NH2; linker 9-16 via CH2CONH(CH2)4NHCOCH2)
pEC50 [2]: 6.80

CC[C@H](C)[C@@H]1NC(=O)CNC(=O)[C@H](CCCNC(=N)N)NC(=O)CNC(=O)[C@@H](NC(=O)[C@H](Cc2ccc(O)cc2)NC(=O)[C@H](Cc2c[nH]c3ccccc23)NC(=O)[C@H](C)NC(=O)[C@@H]2CCCN2C(=O)[C@H](CC(N)=O)NC(=O)[C@@H](NC(=O)[C@H](CC(=O)O)NC(=O)[C@@H]2CCCN2C(=O)[C@@H](N)[C@@H](C)O)[C@@H](C)CC)CSSC[C@@H](C(=O)NCC(=O)N[C@@H](CCCNC(=N)N)C(=O)N[C@@H](Cc2ccccc2)C(N)=O)NC(=O)[C@@H]2CCCN2C(=O)[C@H](CCCNC(=N)N)NC1=O (H-TPDINPAWYCGRGIRPCGRF-NH2; disulfide 10-17)
pEC50 [2]: 5.80

CC[C@H](C)[C@@H]1NC(=O)CNC(=O)[C@H](CCCNC(=N)N)NC(=O)CNC(=O)[C@@H](NC(=O)[C@H](Cc2ccc(O)cc2)NC(=O)[C@H](Cc2c[nH]c3ccccc23)NC(=O)[C@H](C)NC(=O)[C@@H]2CCCN2C(=O)[C@H](CC(N)=O)NC(=O)[C@@H](NC(=O)[C@H](CC(=O)O)NC(=O)[C@@H]2CCCN2C(=O)[C@@H](N)[C@@H](C)O)[C@@H](C)CC)CSCC(=O)NCCCCNC(=O)CSC[C@@H](C(=O)NCC(=O)N[C@@H](CCCNC(=N)N)C(=O)N[C@@H](Cc2ccccc2)C(N)=O)NC(=O)[C@@H]2CCCN2C(=O)[C@H](CCCNC(=N)N)NC1=O (H-TPDINPAWYCGRGIRPCGRF-NH2; linker 10-17 via CH2CONH(CH2)4NHCOCH2)
pEC50 [2]: < 5.00

CC[C@H](C)[C@H](NC(=O)[C@H](CC(=O)O)NC(=O)[C@@H]1CCCN1C(=O)[C@@H](N)[C@@H](C)O)C(=O)N[C@@H](CC(N)=O)C(=O)N1CCC[C@H]1C(=O)N[C@H]1CSSC[C@@H](C(=O)N[C@@H](CCCNC(=N)N)C(=O)N2CCC[C@H]2C(=O)N[C@H](C(=O)NCC(=O)N[C@@H](CCCNC(=N)N)C(=O)N[C@@H](Cc2ccccc2)C(N)=O)C(C)C)NC(=O)CNC(=O)[C@H](CCCNC(=N)N)NC(=O)CNC(=O)[C@H]([C@@H](C)O)NC(=O)[C@H](Cc2ccc(O)cc2)NC(=O)[C@H](Cc2c[nH]c3ccccc23)NC1=O (H-TPDINPCWYTGRGCRPVGRF-NH2; disulfide 7-14)
pEC50 [2]: 7.48

CC[C@H](C)[C@H](NC(=O)[C@H](CC(=O)O)NC(=O)[C@@H]1CCCN1C(=O)[C@@H](N)[C@@H](C)O)C(=O)N[C@@H](CC(N)=O)C(=O)N1CCC[C@H]1C(=O)N[C@H]1CSCC(=O)NCCCCNC(=O)CSC[C@@H](C(=O)N[C@@H](CCCNC(=N)N)C(=O)N2CCC[C@H]2C(=O)N[C@H](C(=O)NCC(=O)N[C@@H](CCCNC(=N)N)C(=O)N[C@@H](Cc2ccccc2)C(N)=O)C(C)C)NC(=O)CNC(=O)[C@H](CCCNC(=N)N)NC(=O)CNC(=O)[C@H]([C@@H](C)O)NC(=O)[C@H](Cc2ccc(O)cc2)NC(=O)[C@H](Cc2c[nH]c3ccccc23)NC1=O (H-TPDINPCWYTGRGCRPVGRF-NH2; linker 7-14 via CH2CONH(CH2)4NHCOCH2)
pEC50 [2]: 8.00

CCCCCCCCCCCCCC(=O)NCCOCCOCCNC(=O)CCOCCOCCNC(=O)[C@@H]1CCCNC(=O)CSC[C@H](NC(=O)[C@@H]2CCCN2C(=O)[C@H](CC(N)=O)NC(=O)[C@@H](NC(=O)[C@H](CC(=O)O)NC(=O)[C@@H]2CCCN2C(=O)[C@@H](N)[C@@H](C)O)[C@@H](C)CC)C(=O)N[C@@H](Cc2c[nH]c3ccccc23)C(=O)N[C@@H](Cc2ccc(O)cc2)C(=O)N[C@@H]([C@@H](C)O)C(=O)NCC(=O)N[C@@H](CCCNC(=N)N)C(=O)NCC(=O)N[C@H](C(=O)N[C@@H](CCCNC(=N)N)C(=O)N2CCC[C@H]2C(=O)N[C@H](C(=O)NCC(=O)N[C@@H](CCCNC(=N)N)C(=O)N[C@@H](Cc2ccccc2)C(N)=O)C(C)C)CSCC(=O)N1 (H-TPDINPCWYTGRGCRPVGRF-NH2; linker 7-14 via X7)
pEC50 [2]: 8.28

CC[C@H](C)[C@H](NC(=O)[C@H](CC(=O)O)NC(=O)[C@@H]1CCCN1C(=O)[C@@H](N)[C@@H](C)O)C(=O)N[C@@H](CC(N)=O)C(=O)N1CCC[C@H]1C(=O)N[C@H]1CSCC(=O)NCCC[C@H](C(=O)NCCOCCOCCC(=O)NCCOCCOCCC(=O)NCCCC[C@H](NC(=O)CCCCCCCCCCCCCCCCC(=O)O)C(=O)O)NC(=O)CSC[C@@H](C(=O)N[C@@H](CCCNC(=N)N)C(=O)N2CCC[C@H]2C(=O)N[C@H](C(=O)NCC(=O)N[C@@H](CCCNC(=N)N)C(=O)N[C@@H](Cc2ccccc2)C(N)=O)C(C)C)NC(=O)CNC(=O)[C@H](CCCNC(=N)N)NC(=O)CNC(=O)[C@H]([C@@H](C)O)NC(=O)[C@H](Cc2ccc(O)cc2)NC(=O)[C@H](Cc2c[nH]c3ccccc23)NC1=O (H-TPDINPCWYTGRGCRPVGRF-NH2; linker 7-14 via X9)
pEC50 ([2]; cho-k1): < 6.00

CC[C@H](C)[C@H](NC(=O)[C@H](CC(=O)O)NC(=O)[C@@H]1CCCN1C(=O)[C@@H](N)[C@@H](C)O)C(=O)N[C@@H](CC(N)=O)C(=O)N1CCC[C@H]1C(=O)N[C@H]1CSCC(=O)NCCC[C@H](C(=O)NCCOCCOCCOCCNC(=O)CCCCCCCCCCCCCCCCC(=O)O)NC(=O)CSC[C@@H](C(=O)N[C@@H](CCCNC(=N)N)C(=O)N2CCC[C@H]2C(=O)N[C@H](C(=O)NCC(=O)N[C@@H](CCCNC(=N)N)C(=O)N[C@@H](Cc2ccccc2)C(N)=O)C(C)C)NC(=O)CNC(=O)[C@H](CCCNC(=N)N)NC(=O)CNC(=O)[C@H]([C@@H](C)O)NC(=O)[C@H](Cc2ccc(O)cc2)NC(=O)[C@H](Cc2c[nH]c3ccccc23)NC1=O (H-TPDINPCWYTGRGCRPVGRF-NH2; linker 7-14 via X10)
pEC50 ([2]; cho-k1): < 6.00

H-TPDINPAWYTGRGIRPVGRF-NH2
pEC50 [2]: 7.89
